From ChEMBL document CHEMBL5053485, “Targeting Acute Myelogenous Leukemia Using Potent Human Dihydroorotate Dehydrogenase Inhibitors Based on the 2-Hydroxypyrazolo[1,5-a]pyridine Scaffold: SAR of the Biphenyl Moiety” (J Med Chem, 2021)
Each block holds one compound with its values, some of them ahead of it. The source made the active and inactive calls. The calls are words filed in the database; no cut-off is given here.

Columns and labels:
[1] = n-Octanol/PBS partition coefficient, logD of the compound at pH 7.4 incubated for 20 mins by shake flask method; type: physicochemical
THP-1 [2] = assay: Induction of cell differentiation in human THP-1 cells assessed as CD14 expression at 1 uM after 3 days by flow cytometric analysis; type: functional, cell-based; conditions: time 3.0 day
THP-1 [3] = assay: Induction of apoptosis in human THP-1 cells at 1 uM after 3 days by Annexin-V-FITC staining based flow cytometry relative to control; type: functional, cell-based; conditions: time 3.0 day
How it was run: (§1)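 After 3 days, annexin V-FITC was read by flow cytometry. Significance versus DMSO used two-tailed paired t tests (P < 0.05). The assay was also run with 100 μM uridine.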

[4] = Protein binding in human serum at 50 uM after 1 hr by RP-UHPLC method; type: ADME, cell-free; conditions: read-out: PB (converted)
[5] = Solubility of compound in PBS at pH 7.4 after 24 hrs by UHPLC analysis; type: physicochemical
Jurkat = assay: Cytotoxicity against human Jurkat cells assessed as concentration required to induce more than 30% cytotoxicity incubated for 3 days by CSFE dye based assay; type: cell-based; conditions: 72 h, time 3 day
[6] = Metabolic stability in Sprague-Dawley rat liver microsomes assessed as parent compound remaining after 30 mins; type: ADME, Microsome; conditions: 0.5 h
How it was run: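 The regenerating system contained MgCl₂, NADP⁺, Glu6P and G6PDH. Controls were heat-inactivated microsomes and no regenerating system. Samples taken at 0–120 min were quenched in cold acetonitrile and analysed by HPLC–HRMS.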

THP-1 [7] = assay: Induction of cell differentiation in human THP-1 cells assessed as CD14 expression at 0.1 uM after 3 days by flow cytometric analysis; type: functional, cell-based; conditions: time 3.0 day
THP-1 [8] = assay: Induction of apoptosis in human THP-1 cells at 0.1 uM after 3 days by Annexin-V-FITC staining based flow cytometry relative to control; type: functional, cell-based; conditions: time 3.0 day; how it was run: as §1

- logD at 20 min [1]: 1.83
SMILES: Cc1c(-c2ccc(-c3ccccc3F)cc2)nc2ccc(F)cc2c1C(=O)O [BREQUINAR]

SMILES: O=C(Nc1c(F)c(F)c(-c2ccnc(C(F)(F)F)c2)c(F)c1F)c1c(O)nn2ccccc12
- Activity (THP-1 [2]): inactive
- Activity (THP-1 [3]): inactive

- fraction unbound at 1 h, 50 µM [4]: < 0.01
SMILES: COc1cccc(-c2cc(F)c(Nc3ncccc3C(=O)O)c(F)c2)c1 [ASLAN-003]

- solubility at 24 h [5]: < 6 µM
SMILES: O=C(Nc1c(F)c(F)c(-c2ccccc2)c(F)c1F)c1c(O)nn2c(Cl)cccc12

- Stability [6]: Unstable
SMILES: CCCOc1cccc(-c2c(F)c(F)c(NC(=O)c3c(O)nn4ccccc34)c(F)c2F)c1
- Activity (Jurkat): > 100 µM
- Activity (THP-1 [7]): Active
- Activity (THP-1 [8]): Active

- solubility at 24 h [5]: < 6 µM
SMILES: O=C(Nc1c(F)c(F)c(-c2ccccc2)c(F)c1F)c1c(O)nn2c1CCCC2

SMILES: O=C(Nc1c(F)c(F)c(-c2cccc(OC(F)(F)F)c2)c(F)c1F)c1c(O)nn2ccccc12
- Activity (Jurkat): > 100 µM
- Activity (THP-1 [7]): Active
- Activity (THP-1 [8]): Active

SMILES: O=C(Nc1c(F)c(F)c(N2CCOCC2)c(F)c1F)c1c(O)nn2ccccc12
- Activity (THP-1 [2]): inactive
- Activity (THP-1 [3]): inactive

SMILES: COc1cccc(-c2c(F)c(F)c(NC(=O)c3c(O)nn4ccccc34)c(F)c2F)c1
- Activity (THP-1 [7]): Active
- Activity (THP-1 [8]): Active

SMILES: O=C(Nc1c(F)c(F)c(-c2cccc(C(F)(F)F)c2)c(F)c1F)c1c(O)nn2ccccc12
- Activity (Jurkat): > 100 µM
- Activity (THP-1 [7]): Active
- Activity (THP-1 [8]): Active

- logD at 20 min [1]: 2.09
SMILES: O=C(Nc1c(F)c(F)c(-c2cccc(F)c2)c(F)c1F)c1c(O)nn2ccccc12
- Activity (THP-1 [7]): Active
- Activity (THP-1 [8]): Active

SMILES: O=C(Nc1c(F)c(F)c(-c2cccnc2)c(F)c1F)c1c(O)nn2ccccc12
- Activity (THP-1 [2]): inactive
- Activity (THP-1 [3]): inactive

- logD at 20 min [1]: 2.7
- solubility at 24 h [5]: < 1 µM
- fraction unbound at 1 h, 50 µM [4]: 0.099
SMILES: CCn1c(CO)nn(-c2cc(O[C@@H](C)C(F)(F)F)c(C(=O)Nc3c(F)cccc3Cl)cc2F)c1=O

SMILES: O=C(Nc1c(F)c(F)c(-c2cccc(O)c2)c(F)c1F)c1c(O)nn2ccccc12
- Activity (THP-1 [2]): inactive
- Activity (THP-1 [3]): inactive
